The test system of data set [1] is OVCAR-8 cells stably transfected with GHSR-1a. The data set can be described thus: Confocal fluorescence microscopy of OVCAR-8 cells transfected with GHSR-1a. The format is cell-based. The settings on record: 0.1 μM, 1 h, 37 °C. An outline of the steps: (§1)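 OVCAR-8 cells, either stably transfected with GHSR-1a or parental, were detached with trypsin-free dissociation buffer and seeded at 50 000 cells/well on coverslips. They were cultured overnight in RPMI/10% FBS at 37 °C, 5% CO2. Test compound at 0.1 μM was added in serum-free RPMI for 1 h at 37 °C. Cells were washed three times with PBS, fixed in 4% paraformaldehyde and mounted with DAPI. Confocal settings: ex 559 nm, em 598–698 nm; 40× and 60× objectives.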

Data set [2] has as its system parental OVCAR-8 cells. The experiment in a line: Confocal fluorescence microscopy of parental OVCAR-8 cells. Type of data set: cell-based. The settings on record: low expression of GHSR-1a. An outline of the steps: as §1
A short description of data set [3]: Photophysical properties. Type of data set: physicochemical. As to conditions: in DMSO; for λabs (absorption maximum): UV-Vis spectrophotometer; for ΦF (fluorescence quantum yield): comparative method, [Ru(bpy)3][PF6]2 as relative standard. An outline of the steps: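 Measurements were made in DMSO. UV-Vis absorption and excitation/emission spectra were recorded. Molar extinction coefficient was taken from the slope of absorbance versus concentration over seven solutions of known concentration. Fluorescence quantum yield was determined by the comparative method against the [Ru(bpy)3][PF6]2 standard.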

Data set [4] deals with GHSR-1a (Homo sapiens, UniProt Q92847). The experiment in a line: Radioligand competitive binding assay, GHSR-1a. An outline of the steps: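 Competition binding used membranes from HEK293 cells transiently transfected with GHSR-1a (50 000 cells/tube) and human [125I]-ghrelin(1–28) (15 000 cpm/tube). Test peptide was run at 10−11 to 10−5 M, with incubation for 20 min at 550 rpm. Unbound radioligand was removed and bound activity gamma-counted. Human ghrelin(1–28) served as reference. IC50 came from nonlinear regression; assays were run in triplicate.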

Data set [5] relates to PC-3 cells. The experiment in a line: Confocal fluorescence microscopy of PC-3 cells. Type of data set: cell-based. As to conditions: 0.5 μM, 1 h, 37 °C. An outline of the steps:
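PC-3 cells, with native GRPR, were detached with trypsin-free dissociation buffer and seeded at 50 000 cells/well on coverslips. They were cultured overnight in F-12K/10% FBS at 37 °C, 5% CO2. Test compound at 0.5 μM was added in serum-free F-12K for 1 h at 37 °C, alone or with a 10-fold molar excess of the unlabelled parent peptide as blocker. Cells were PBS-washed three times, fixed in 4% paraformaldehyde and mounted with DAPI. Confocal settings: ex 559 nm, em 605–705 nm.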

Data set [6] concerns GRPR in PC-3 cells. The data set can be described thus: Blocking study in PC-3 cells with parent peptide 3. The settings on record: 0.5 μM 7, 1 h, 37 °C; 10-fold molar excess of 3. Type of data set: cell-based.
The target of data set [7] is GRPR (Homo sapiens, UniProt P30550). The experiment in a line: Radioligand competitive binding assay, GRPR. An outline of the steps: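 Whole-cell competition binding used PC-3 cells (500 000/vial) grown in F-12K/10% FBS, with [125I]Tyr4-bombesin as radioligand. Test peptide was run at 10−12 to 10−6 M, shaking at 550 rpm for 1 h at 37 °C. Cells were centrifuged, the pellet washed with 50 mM Tris pH 7.4, and bound activity gamma-counted. IC50 came from nonlinear regression; assays were run in triplicate.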

As usually defined, the IC50 is the concentration that inhibits the measured activity by half. A higher IC50 goes with weaker potency in that assay.

“Also recorded” adds a separate entry of the source. Starred links: 1 amine or outer side, 2 acyl side, 3 side chain; linkers in the order of their positions; H or OH if unused. Non-standard residues stand in square brackets, D forms with d. Residues, ends and D or L forms follow the SMILES beside them. *: point of attachment. X2 = COc1ccc([N+]2=NC(C#N)=NN(c3ccc(-c4cn(CCCC[C@H](N[*:1])C(=O)[*:2])nn4)cc3)[B-]2(F)F)cc1; Octanoyl = CCCCCCCC(=O)*; Dap = NC[C@H](N)C(=O)O

Chain of GRPR (P30550 whole entry): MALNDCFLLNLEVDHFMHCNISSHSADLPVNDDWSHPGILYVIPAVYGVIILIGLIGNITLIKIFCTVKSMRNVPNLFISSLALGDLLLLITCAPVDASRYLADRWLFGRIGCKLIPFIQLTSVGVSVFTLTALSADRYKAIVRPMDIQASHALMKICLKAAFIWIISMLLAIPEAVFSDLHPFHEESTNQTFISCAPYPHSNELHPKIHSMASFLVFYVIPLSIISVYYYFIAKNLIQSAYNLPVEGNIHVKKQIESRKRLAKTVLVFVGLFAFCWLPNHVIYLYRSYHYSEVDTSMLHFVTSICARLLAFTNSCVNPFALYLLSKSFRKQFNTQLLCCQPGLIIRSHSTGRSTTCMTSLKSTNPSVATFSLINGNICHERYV
Chain of GHSR-1a (Q92847 whole entry): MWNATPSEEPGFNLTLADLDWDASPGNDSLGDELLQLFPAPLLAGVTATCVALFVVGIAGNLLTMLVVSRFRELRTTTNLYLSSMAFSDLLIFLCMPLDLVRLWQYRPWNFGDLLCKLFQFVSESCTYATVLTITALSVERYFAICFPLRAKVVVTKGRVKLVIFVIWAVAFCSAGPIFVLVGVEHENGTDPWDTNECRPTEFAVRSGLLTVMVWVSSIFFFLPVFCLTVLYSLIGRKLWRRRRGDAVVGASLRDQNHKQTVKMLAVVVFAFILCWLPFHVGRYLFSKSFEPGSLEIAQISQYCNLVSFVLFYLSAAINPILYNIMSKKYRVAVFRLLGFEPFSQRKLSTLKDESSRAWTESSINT

Turning to `CCCCCCCC(=O)NC[C@H](NC(=O)[C@H](CO)NC(=O)CN)C(=O)N[C@@H](Cc1ccccc1)C(=O)N[C@@H](CC(C)C)C(=O)N[C@@H](CO)C(=O)N1CCC[C@H]1C(=O)N[C@H](C(=O)N[C@@H](CCCCn1cc(-c2ccc(N3N=C(C#N)N=[N+](c4ccc(OC)cc4)[B-]3(F)F)cc2)nn1)C(N)=O)[C@@H](C)O` [Compound 5, [Dpr(octanoyl)^3,Thr^8,Lys(triazole-formazanate)^9]ghrelin(1–9)] (H-GS[Dap](Octanoyl)FLSPT[X2]-NH2; N-terminus assumed), the “specific binding for GHSR-1a by confocal fluorescence microscopy” value in data set [1] is reported as “specific binding of 5 for GHSR-1a”. Further, the “cellular uptake (red emission)” value in data set [2] was “minimal uptake of 5”. Also, in data set [3], the “λem (emission maximum)” value is listed as 688 nm, the “λabs (absorption maximum)” value is recorded as 560 nm and the “ΦF (fluorescence quantum yield)” value is given as 21%. In data set [4], this compound had an IC50 of 89 nM. For the same compound, the “receptor affinity relative to parent peptide (in words)” value in data set [4] (vs parent peptide 2, GHSR-1a) is listed as “decrease in receptor affinity”.

For the compound `CCCC[C@H](NC(=O)[C@H](Cc1ccccc1)NC(=O)[C@H](Cc1c[nH]cn1)NC(=O)CCNC(=O)[C@@H](NC(=O)[C@H](C)NC(=O)[C@H](Cc1c[nH]c2ccccc12)NC(=O)[C@H](CCC(N)=O)NC(=O)[C@@H](Cc1ccccc1)NC(=O)COCC(=O)NCCOCCOCCOCCOCCOCCOCCOCCOCCn1cc(-c2ccc([N+]3=NC(C#N)=NN(c4ccc(OC)cc4)[B-]3(F)F)cc2)nn1)C(C)C)C(N)=O` [Compound 7] (HELM PEPTIDE1{[COc1ccc(N2N=C(C#N)N=[N+](c3ccc(-c4cn(CCOCCOCCOCCOCCOCCOCCOCCOCCNC(=O)COCC(=O)[*:2])nn4)cc3)[B-]2(F)F)cc1].[dF].Q.W.A.V.[bAla].H.F.[Nle].[am]}$$$$V2.0), the “specific binding for GRPR by confocal fluorescence microscopy” value in data set [5] was “analogue 7 for GRPR was demonstrated; also recorded: specific binding of analogue 7 to GRPR”. For the same compound, in data set [3], the “λem (emission maximum)” value is given as 690 nm, the “λabs (absorption maximum)” value was found to be 555 nm and the “ΦF (fluorescence quantum yield)” value came to 12%. In addition, the “ε (molar extinction coefficient)” value in data set [3] (slope of absorbance against concentration, seven solutions) was 31 900 M^−1 cm^−1. Also, the “displacement by parent peptide 3” value in data set [6] is “displacement of 7 by 10-fold molar excess of 3”. Moreover, the IC50 in data set [7] came out at 16.3 nM. For the same compound, the “receptor affinity relative to parent peptide (in words)” value in data set [7] (vs parent peptide 3, GRPR) was “decrease in receptor affinity”.

These data come from paper PMC9053952 (RSC Advances, 2020).
